In ChEMBL document CHEMBL1275530, “Aspergillus fumigatus forms biofilms with reduced antifungal drug susceptibility on bronchial epithelial cells” (2008):
≈ marks a conversion by molar mass, not a printed value. *1 amine or outer side, *2 acyl side, *3 side chain or, on linkers, in order; H or OH if unused. Where a SMILES comes first, the peptide text is derived from it. Bridges are numbered along the chain shown (N, C = ends). [ ]: non-standard residue; d: D form. The star is where a group is joined. hTyr(3S-OH,4S-OH,3'-OSO3H) = N[C@H](C(=O)O)[C@H](O)[C@@H](O)c1ccc(O)c(OS(=O)(=O)O)c1; Orn(4R-OH,5R-OH) = O=C([C@H](C[C@@H](O)[C@@H](O)N[*:3])N[*:1])[*:2]; Pro(3S-OH,4S-Me) = C[C@H]1CN[C@H](C(=O)O)[C@H]1O; X1 = CCCCCOc1ccc(-c2cc(-c3ccc(C(=O)*)cc3)no2)cc1; Gln(3R-OH) = NC(=O)C[C@@H](O)[C@H](N)C(=O)O; Hyp = O=C(O)[C@@H]1C[C@@H](O)CN1

Key:
Format in all cases: functional
Aspergillus fumigatus [1] = experiment: Antifungal activity against Aspergillus fumigatus ATCC 9197 grown as planktonic cell on polystyrene after 48 hrs by broth microdilution method; conditions: ATCC 9197, 48 h
How it was run: (§1)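 CLSI M38-A broth microdilution on planktonic conidia, with drugs added at once and end points read at 24 h and 48 h. Ranges in μg/ml: AMB 0.06 to 32; liposomal AMB, voriconazole, posaconazole, itraconazole, caspofungin and micafungin 0.03 to 16. Inoculum was the same as in the XTT assay. Three repeats.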

Aspergillus fumigatus [2] = experiment: Antifungal activity against Aspergillus fumigatus ATCC 9197 grown as biofilm on polystyrene after 24 to 48 hrs by XTT assay
How it was run: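 Biofilm was formed on polystyrene without epithelial cells, starting from 10^6 conidia/ml in MEM plus 10% FCS. Drugs were added after 24–48 h of biofilm growth. After a further 24 h and 48 h, XTT reduction gave MICs at 50% and 90% inhibition of metabolic activity relative to a drug-free control.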

Aspergillus fumigatus [3] = experiment: Antifungal activity against Aspergillus fumigatus ATCC 9197 grown as biofilm on CFBE41o cell after 24 to 48 hrs by XTT assay
How it was run: (§2)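 Biofilm grown in PS 96-well plates on confluent 16HBE14o− (1) or CFBE41o− (2) cells on fibronectin/collagen coating. Conidia (10^6/ml) in MEM plus 10% FCS adhered 2 h at 37°C, 5% CO2. Drugs were added after 24–48 h of biofilm growth and incubated another 24 h and 48 h. Sessile MIC was read by XTT as 50% (MIC-2) or 90% (MIC-1) inhibition of metabolic activity versus drug-free control. CFU were also plated. Three repeats.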

Aspergillus fumigatus [4] = experiment: Antifungal activity against Aspergillus fumigatus ATCC 9197 grown as biofilm on 16HBE cell after 24 to 48 hrs by XTT assay; how it was run: as §2
Aspergillus fumigatus [5] = experiment: Antifungal activity against Aspergillus fumigatus ATCC 9197 grown as planktonic cell on CFBE41o cell after 48 hrs by broth microdilution method; conditions: ATCC 9197, 48 h; how it was run: as §1
Aspergillus fumigatus [6] = experiment: Antifungal activity against Aspergillus fumigatus ATCC 9197 grown as planktonic cell on 16HBE cell after 48 hrs by broth microdilution method; conditions: ATCC 9197, 48 h; how it was run: as §1

Compound | MIC50 (Aspergillus fumigatus [1]) | MIC90 (Aspergillus fumigatus [1]) | MIC50 (Aspergillus fumigatus [2]) | MIC90 (Aspergillus fumigatus [2]) | MIC50 (Aspergillus fumigatus [3]) | MIC90 (Aspergillus fumigatus [3]) | MIC50 (Aspergillus fumigatus [4]) | MIC90 (Aspergillus fumigatus [4]) | MIC50 (Aspergillus fumigatus [5]) | MIC90 (Aspergillus fumigatus [5]) | MIC50 (Aspergillus fumigatus [6]) | MIC90 (Aspergillus fumigatus [6])
C[C@@H]1[C@H](O)[C@@H](C)/C=C/C=C/C=C/C=C/C=C/C=C/C=C/[C@H](O[C@@H]2O[C@H](C)[C@@H](O)[C@H](N)[C@@H]2O)C[C@@H]2O[C@](O)(C[C@@H](O)C[C@@H](O)[C@H](O)CC[C@@H](O)C[C@@H](O)CC(=O)O[C@H]1C)C[C@H](O)[C@H]2C(=O)O [AMPHOTERICIN B] | 1 µg/mL (≈ 1.08 µM) | 1 µg/mL (≈ 1.08 µM) | 8 µg/mL (≈ 8.66 µM) | 16 µg/mL (≈ 17.3 µM) | 4 µg/mL (≈ 4.33 µM) | 8 µg/mL (≈ 8.66 µM) | 2 µg/mL (≈ 2.16 µM) | 4 µg/mL (≈ 4.33 µM) | 0.5 µg/mL (≈ 0.541 µM) | 1 µg/mL (≈ 1.08 µM) | 0.5 µg/mL (≈ 0.541 µM) | 1 µg/mL (≈ 1.08 µM)
CC[C@H](C)C[C@H](C)CCCCCCCCC(=O)N[C@H]1C[C@@H](O)[C@@H](NCCN)NC(=O)[C@@H]2[C@@H](O)CCN2C(=O)[C@H]([C@H](O)CCN)NC(=O)[C@H]([C@H](O)[C@@H](O)c2ccc(O)cc2)NC(=O)[C@@H]2C[C@@H](O)CN2C(=O)[C@H]([C@@H](C)O)NC1=O [CASPOFUNGIN] | – | – | – | – | > 8 µg/mL | > 8 µg/mL | > 8 µg/mL | > 8 µg/mL | 0.5 µg/mL (≈ 0.457 µM) | 1 µg/mL (≈ 0.915 µM) | 0.5 µg/mL (≈ 0.457 µM) | 1 µg/mL (≈ 0.915 µM)
CCC(C)n1ncn(-c2ccc(N3CCN(c4ccc(OCC5COC(Cn6cncn6)(c6ccc(Cl)cc6Cl)O5)cc4)CC3)cc2)c1=O (stereo unspecified) [ITRACONAZOLE] | 0.5 µg/mL (≈ 0.709 µM) | 1 µg/mL (≈ 1.42 µM) | 2 µg/mL (≈ 2.83 µM) | 4 µg/mL (≈ 5.67 µM) | 1 µg/mL (≈ 1.42 µM) | 2 µg/mL (≈ 2.83 µM) | 1 µg/mL (≈ 1.42 µM) | 1 µg/mL (≈ 1.42 µM) | 0.125 µg/mL (≈ 0.177 µM) | 0.25 µg/mL (≈ 0.354 µM) | 0.125 µg/mL (≈ 0.177 µM) | 0.25 µg/mL (≈ 0.354 µM)
CCCCCOc1ccc(-c2cc(-c3ccc(C(=O)N[C@H]4C[C@@H](O)[C@@H](O)NC(=O)[C@@H]5[C@@H](O)[C@@H](C)CN5C(=O)[C@H]([C@H](O)CC(N)=O)NC(=O)[C@H]([C@H](O)[C@@H](O)c5ccc(O)c(OS(=O)(=O)O)c5)NC(=O)[C@@H]5C[C@@H](O)CN5C(=O)[C@H]([C@@H](C)O)NC4=O)cc3)no2)cc1 [MICAFUNGIN] (X1-[Orn(4R-OH,5R-OH)]T[Hyp][hTyr(3S-OH,4S-OH,3'-OSO3H)][Gln(3R-OH)][Pro(3S-OH,4S-Me)]; lactam 1-C) | – | – | – | – | > 8 µg/mL | > 8 µg/mL | > 8 µg/mL | > 8 µg/mL | 0.5 µg/mL (≈ 0.394 µM) | 1 µg/mL (≈ 0.787 µM) | 0.5 µg/mL (≈ 0.394 µM) | 1 µg/mL (≈ 0.787 µM)
CC[C@@H]([C@H](C)O)n1ncn(-c2ccc(N3CCN(c4ccc(OC[C@@H]5CO[C@@](Cn6cncn6)(c6ccc(F)cc6F)C5)cc4)CC3)cc2)c1=O [POSACONAZOLE] | – | – | – | – | 1 µg/mL (≈ 1.43 µM) | 2 µg/mL (≈ 2.85 µM) | 1 µg/mL (≈ 1.43 µM) | 1 µg/mL (≈ 1.43 µM) | 0.125 µg/mL (≈ 0.178 µM) | 0.125 µg/mL (≈ 0.178 µM) | 0.125 µg/mL (≈ 0.178 µM) | 0.125 µg/mL (≈ 0.178 µM)
C[C@@H](c1ncncc1F)[C@](O)(Cn1cncn1)c1ccc(F)cc1F [VORICONAZOLE] | – | – | – | – | 1 µg/mL (≈ 2.86 µM) | 2 µg/mL (≈ 5.73 µM) | 1 µg/mL (≈ 2.86 µM) | 1 µg/mL (≈ 2.86 µM) | 0.125 µg/mL (≈ 0.358 µM) | 0.125 µg/mL (≈ 0.358 µM) | 0.125 µg/mL (≈ 0.358 µM) | 0.125 µg/mL (≈ 0.358 µM)
